According to ChEMBL document CHEMBL4828761, “Development and crystallography-aided SAR studies of multifunctional BuChE inhibitors and 5-HT6R antagonists with β-amyloid anti-aggregation properties” (Eur J Med Chem, 2021):

Target: 5-hydroxytryptamine receptor 6 (Homo sapiens, UniProt P50406)
Test: Displacement of [3H]LSD from human 5HT6 receptor expressed in CHO-K1 membrane incubated for 60 mins by solid scintillation counting analysis
Format: cell membranes
Conditions: not given

5-hydroxytryptamine receptor 6, sequence (P50406 whole entry): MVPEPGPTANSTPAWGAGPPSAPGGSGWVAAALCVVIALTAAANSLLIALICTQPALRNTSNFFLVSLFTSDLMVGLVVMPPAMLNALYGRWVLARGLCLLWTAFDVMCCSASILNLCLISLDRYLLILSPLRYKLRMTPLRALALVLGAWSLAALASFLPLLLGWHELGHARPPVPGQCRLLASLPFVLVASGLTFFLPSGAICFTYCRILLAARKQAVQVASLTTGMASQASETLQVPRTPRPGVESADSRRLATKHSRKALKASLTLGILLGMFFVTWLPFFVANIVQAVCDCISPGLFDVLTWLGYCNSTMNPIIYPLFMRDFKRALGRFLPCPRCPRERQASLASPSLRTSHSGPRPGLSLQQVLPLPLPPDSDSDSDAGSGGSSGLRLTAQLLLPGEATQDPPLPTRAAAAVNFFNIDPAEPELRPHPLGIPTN

Structure (SMILES) | Ki
COc1cccc(CNCCOc2cccc3c2ccn3S(=O)(=O)c2ccccc2)c1 | 3.6 nM
O=S(=O)(c1ccccc1)n1ccc2c(OCCNCc3ccccn3)cccc21 | 0.4 nM
O=[N+]([O-])c1ccc(CNCCOc2cccc3c2ccn3S(=O)(=O)c2ccccc2)cc1 | 22 nM
COc1ccc(CNCCOc2cccc3c2ccn3S(=O)(=O)c2ccccc2)cc1 | 1.4 nM
CC(C)(C)OC(=O)N1CCCC(CNCCOc2cccc3c2[nH]c(=O)n3Cc2ccccc2)C1 (stereo not given) | 155 nM
CN(C)c1cccc(CNCCOc2cccc3c2ccn3S(=O)(=O)c2ccccc2)c1 | 6 nM
COc1ccc(CNCCOc2cccc3c2ccn3S(=O)(=O)c2ccccc2)cc1OC | 0.5 nM
CC(=O)Oc1ccc(CNCCOc2cccc3c2ccn3S(=O)(=O)c2cccc3ccccc23)cc1 | 24 nM
O=S(=O)(c1ccccc1)n1ccc2c(OCCNCc3cccc(Cl)c3)cccc21 | 5 nM
CC(C)(C)OC(=O)N1CCC(CNCCOc2cccc3c2ccn3S(=O)(=O)c2ccccc2)CC1 | 7 nM
CCOc1ccc(CNCCOc2cccc3c2ccn3S(=O)(=O)c2ccccc2)cc1 | 13 nM
CCOc1cccc(CNCCOc2cccc3c2ccn3S(=O)(=O)c2ccccc2)c1 | 3 nM
c1ccc(CNCCOc2cccc3c2ccn3Cc2ccccc2)cc1 | 232 nM
O=S(=O)(c1ccccc1)n1ccc2c(OCCNCc3ccc4c(c3)OCCO4)cccc21 | 0.5 nM
O=c1[nH]c2c(OCCNCc3ccccc3)cccc2n1Cc1ccccc1 | 144 nM
CN(CCOc1cccc2c1ccn2S(=O)(=O)c1ccccc1)Cc1ccccc1 | 27 nM
Cc1cccc(CNCCOc2cccc3c2[nH]c(=O)n3Cc2ccccc2)c1 | 207 nM
O=S(=O)(c1ccccc1)n1ccc2c(OCCNCc3ccc(F)cc3)cccc21 | 6 nM
O=S(=O)(c1ccccc1)n1ccc2c(OCCNCc3ccncc3)cccc21 | 3 nM
O=S(=O)(c1ccccc1)n1ccc2c(N3CCN(Cc4ccccc4)CC3)cccc21 | 60 nM
CN(C)c1ccc(CNCCOc2cccc3c2ccn3S(=O)(=O)c2ccccc2)cc1 | 3.5 nM
O=S(=O)(c1ccccc1)n1ccc2c(OCCNCc3ccc(Cl)cc3)cccc21 | 16 nM
c1ccc(CNCCOc2cccc3c2CCN3Cc2ccccc2)cc1 | 389 nM
O=S(=O)(c1ccccc1)n1ccc2c(OCCNCC3CCCNC3)cccc21 (stereo not given) | 75 nM
Cc1cccc(CNCCOc2cccc3c2ccn3S(=O)(=O)c2cccc3ccccc23)c1 | 12 nM
Cc1cccc(CNCCOc2cccc3c2CCN3S(=O)(=O)c2ccccc2)c1 | 12 nM

Target: Cholinesterase (Equus caballus, UniProt P81908)
Sequence (P81908 whole entry): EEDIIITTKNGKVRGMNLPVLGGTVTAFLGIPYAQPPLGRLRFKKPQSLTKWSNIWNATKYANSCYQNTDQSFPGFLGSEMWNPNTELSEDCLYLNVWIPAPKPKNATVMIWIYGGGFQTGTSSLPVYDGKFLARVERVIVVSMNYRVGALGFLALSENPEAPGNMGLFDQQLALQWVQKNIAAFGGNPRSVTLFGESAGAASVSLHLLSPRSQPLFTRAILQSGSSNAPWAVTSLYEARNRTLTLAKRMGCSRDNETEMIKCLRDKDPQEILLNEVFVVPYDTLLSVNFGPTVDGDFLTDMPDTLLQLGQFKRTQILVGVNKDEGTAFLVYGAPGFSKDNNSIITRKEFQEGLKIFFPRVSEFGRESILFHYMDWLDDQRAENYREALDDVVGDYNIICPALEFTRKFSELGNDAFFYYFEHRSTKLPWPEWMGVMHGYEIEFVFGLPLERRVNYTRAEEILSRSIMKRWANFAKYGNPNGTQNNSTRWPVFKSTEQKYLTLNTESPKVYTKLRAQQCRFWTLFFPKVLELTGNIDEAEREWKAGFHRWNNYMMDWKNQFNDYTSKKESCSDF
Test: Inhibition of equine serum BuChE using BTC as substrate preincubated with enzyme for 5 mins followed by substrate addition for 5 mins by Ellman's method
Format: cell-free
Conditions: not given

Structure (SMILES) | IC50
COc1cccc(CNCCOc2cccc3c2ccn3S(=O)(=O)c2ccccc2)c1 | 1660 nM
O=S(=O)(c1ccccc1)n1ccc2c(OCCNCc3ccccn3)cccc21 | 1290 nM
O=[N+]([O-])c1ccc(CNCCOc2cccc3c2ccn3S(=O)(=O)c2ccccc2)cc1 | 18300 nM
COc1ccc(CNCCOc2cccc3c2ccn3S(=O)(=O)c2ccccc2)cc1 | 1330 nM
CC(C)(C)OC(=O)N1CCCC(CNCCOc2cccc3c2[nH]c(=O)n3Cc2ccccc2)C1 (stereo not given) | 467 nM
CN(C)c1cccc(CNCCOc2cccc3c2ccn3S(=O)(=O)c2ccccc2)c1 | 894 nM
COc1ccc(CNCCOc2cccc3c2ccn3S(=O)(=O)c2ccccc2)cc1OC | 3320 nM
CC(=O)Oc1ccc(CNCCOc2cccc3c2ccn3S(=O)(=O)c2cccc3ccccc23)cc1 | 261 nM
O=S(=O)(c1ccccc1)n1ccc2c(OCCNCc3cccc(Cl)c3)cccc21 | 580 nM
CC(C)(C)OC(=O)N1CCC(CNCCOc2cccc3c2ccn3S(=O)(=O)c2ccccc2)CC1 | 4820 nM
CCOc1ccc(CNCCOc2cccc3c2ccn3S(=O)(=O)c2ccccc2)cc1 | 3300 nM
CCOc1cccc(CNCCOc2cccc3c2ccn3S(=O)(=O)c2ccccc2)c1 | 2410 nM
c1ccc(CNCCOc2cccc3c2ccn3Cc2ccccc2)cc1 | 626 nM
O=S(=O)(c1ccccc1)n1ccc2c(OCCNCc3ccc4c(c3)OCCO4)cccc21 | 2170 nM
O=c1[nH]c2c(OCCNCc3ccccc3)cccc2n1Cc1ccccc1 | 1840 nM
CN(CCOc1cccc2c1ccn2S(=O)(=O)c1ccccc1)Cc1ccccc1 | 1420 nM
Cc1cccc(CNCCOc2cccc3c2[nH]c(=O)n3Cc2ccccc2)c1 | 1500 nM
O=S(=O)(c1ccccc1)n1ccc2c(OCCNCc3ccc(F)cc3)cccc21 | 985 nM
CN(C)c1ccc(CNCCOc2cccc3c2ccn3S(=O)(=O)c2ccccc2)cc1 | 3080 nM
O=S(=O)(c1ccccc1)n1ccc2c(OCCNCc3ccc(Cl)cc3)cccc21 | 1320 nM
c1ccc(CNCCOc2cccc3c2CCN3Cc2ccccc2)cc1 | 997 nM
O=S(=O)(c1ccccc1)n1ccc2c(OCCNCC3CCCNC3)cccc21 (stereo not given) | 2260 nM
Cc1cccc(CNCCOc2cccc3c2ccn3S(=O)(=O)c2cccc3ccccc23)c1 | 148 nM
Cc1cccc(CNCCOc2cccc3c2CCN3S(=O)(=O)c2ccccc2)c1 | 2300 nM

Target: T1, Cholinesterase (Homo sapiens, UniProt P06276)
T1 sequence (P06276 whole entry): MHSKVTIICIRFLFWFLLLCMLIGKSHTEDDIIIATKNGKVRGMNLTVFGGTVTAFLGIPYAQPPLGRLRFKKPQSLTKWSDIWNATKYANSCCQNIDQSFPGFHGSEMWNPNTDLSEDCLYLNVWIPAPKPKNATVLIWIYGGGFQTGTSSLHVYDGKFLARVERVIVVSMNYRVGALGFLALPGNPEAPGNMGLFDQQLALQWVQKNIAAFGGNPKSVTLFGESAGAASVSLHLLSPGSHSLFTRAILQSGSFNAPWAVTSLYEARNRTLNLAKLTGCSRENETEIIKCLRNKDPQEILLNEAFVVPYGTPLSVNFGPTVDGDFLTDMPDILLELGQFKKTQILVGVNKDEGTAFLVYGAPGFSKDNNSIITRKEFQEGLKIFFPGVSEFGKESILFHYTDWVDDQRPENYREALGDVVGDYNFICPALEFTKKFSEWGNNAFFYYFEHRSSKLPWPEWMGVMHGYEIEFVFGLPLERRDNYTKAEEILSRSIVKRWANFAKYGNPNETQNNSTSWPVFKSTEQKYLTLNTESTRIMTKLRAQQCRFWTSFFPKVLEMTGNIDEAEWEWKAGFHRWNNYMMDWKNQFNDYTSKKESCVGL
Test: Inhibition of BuChE in human plasma using BTC as substrate preincubated with enzyme for 5 mins followed by substrate addition for 5 mins by Ellman's method
Format: cell-free
Conditions: not given
Summary of the method: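 Human plasma BuChE at 0.384 U/mL final, with DTNB in 0.1 M phosphate pH 8.0. […] BTC solution (0.00375 M) added; A412 after 5 min. Run in triplicate; IC50 from nonlinear regression of residual activity versus concentration.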

Structure (SMILES) | IC50
O=S(=O)(c1ccccc1)n1ccc2c(OCCNCc3cccc(Cl)c3)cccc21 | 11800 nM

Target: Amyloid-beta precursor protein (Homo sapiens) (UniProt P05067)
Sequence (P05067 whole entry): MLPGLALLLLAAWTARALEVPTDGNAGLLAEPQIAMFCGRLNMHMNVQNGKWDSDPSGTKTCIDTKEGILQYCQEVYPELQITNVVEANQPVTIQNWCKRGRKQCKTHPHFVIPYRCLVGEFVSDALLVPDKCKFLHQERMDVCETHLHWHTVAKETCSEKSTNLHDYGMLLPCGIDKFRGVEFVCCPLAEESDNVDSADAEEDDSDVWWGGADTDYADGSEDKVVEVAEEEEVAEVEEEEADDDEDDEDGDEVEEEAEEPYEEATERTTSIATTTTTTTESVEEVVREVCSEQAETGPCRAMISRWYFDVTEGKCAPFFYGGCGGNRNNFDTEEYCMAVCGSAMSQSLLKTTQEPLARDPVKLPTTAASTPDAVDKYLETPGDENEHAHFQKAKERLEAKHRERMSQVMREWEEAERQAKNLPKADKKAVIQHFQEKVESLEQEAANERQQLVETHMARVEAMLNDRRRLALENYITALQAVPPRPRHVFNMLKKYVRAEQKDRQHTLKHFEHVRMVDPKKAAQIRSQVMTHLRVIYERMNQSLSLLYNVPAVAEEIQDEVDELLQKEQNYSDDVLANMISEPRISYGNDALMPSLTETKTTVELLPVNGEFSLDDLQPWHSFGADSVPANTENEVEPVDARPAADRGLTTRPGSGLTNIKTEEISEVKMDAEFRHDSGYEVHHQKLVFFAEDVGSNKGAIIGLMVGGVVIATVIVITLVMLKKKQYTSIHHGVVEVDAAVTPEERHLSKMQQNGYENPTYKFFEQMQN
Test: Inhibition of amyloid beta (1 to 42) (unknown origin) self aggregation at 10 uM incubated for 24 to 48 hrs by Thioflavin-T based fluorometric assay
Conditions: time lower […], time upper 48.0 hrs

Structure (SMILES) | inhibition
COc1cccc(CNCCOc2cccc3c2ccn3S(=O)(=O)c2ccccc2)c1 | 27.6%
O=S(=O)(c1ccccc1)n1ccc2c(OCCNCc3ccccn3)cccc21 | < 20%
O=[N+]([O-])c1ccc(CNCCOc2cccc3c2ccn3S(=O)(=O)c2ccccc2)cc1 | 35.1%
COc1ccc(CNCCOc2cccc3c2ccn3S(=O)(=O)c2ccccc2)cc1 | 54.2%
CC(C)(C)OC(=O)N1CCCC(CNCCOc2cccc3c2[nH]c(=O)n3Cc2ccccc2)C1 (stereo not given) | 43.9%
CN(C)c1cccc(CNCCOc2cccc3c2ccn3S(=O)(=O)c2ccccc2)c1 | < 20%
COc1ccc(CNCCOc2cccc3c2ccn3S(=O)(=O)c2ccccc2)cc1OC | 36.8%
CC(=O)Oc1ccc(CNCCOc2cccc3c2ccn3S(=O)(=O)c2cccc3ccccc23)cc1 | < 20%
O=S(=O)(c1ccccc1)n1ccc2c(OCCNCc3cccc(Cl)c3)cccc21 | < 20%
CC(C)(C)OC(=O)N1CCC(CNCCOc2cccc3c2ccn3S(=O)(=O)c2ccccc2)CC1 | 69.7%
CCOc1ccc(CNCCOc2cccc3c2ccn3S(=O)(=O)c2ccccc2)cc1 | < 20%
CCOc1cccc(CNCCOc2cccc3c2ccn3S(=O)(=O)c2ccccc2)c1 | < 20%
c1ccc(CNCCOc2cccc3c2ccn3Cc2ccccc2)cc1 | 71.3%
O=S(=O)(c1ccccc1)n1ccc2c(OCCNCc3ccc4c(c3)OCCO4)cccc21 | < 20%
O=c1[nH]c2c(OCCNCc3ccccc3)cccc2n1Cc1ccccc1 | 32.9%
CN(CCOc1cccc2c1ccn2S(=O)(=O)c1ccccc1)Cc1ccccc1 | < 20%
Cc1cccc(CNCCOc2cccc3c2[nH]c(=O)n3Cc2ccccc2)c1 | 64.3%
O=S(=O)(c1ccccc1)n1ccc2c(OCCNCc3ccc(F)cc3)cccc21 | 40.5%
O=S(=O)(c1ccccc1)n1ccc2c(OCCNCc3ccncc3)cccc21 | < 20%
O=S(=O)(c1ccccc1)n1ccc2c(N3CCN(Cc4ccccc4)CC3)cccc21 | < 20%
CN(C)c1ccc(CNCCOc2cccc3c2ccn3S(=O)(=O)c2ccccc2)cc1 | < 20%
O=S(=O)(c1ccccc1)n1ccc2c(OCCNCc3ccc(Cl)cc3)cccc21 | < 20%
c1ccc(CNCCOc2cccc3c2CCN3Cc2ccccc2)cc1 | 72.5%
O=S(=O)(c1ccccc1)n1ccc2c(OCCNCC3CCCNC3)cccc21 (stereo not given) | 27.3%
Cc1cccc(CNCCOc2cccc3c2ccn3S(=O)(=O)c2cccc3ccccc23)c1 | 23.6%
Cc1cccc(CNCCOc2cccc3c2CCN3S(=O)(=O)c2ccccc2)c1 | < 20%

Target: T1, Cholinesterase
Test: Inhibition of BuChE in human plasma using BTC as substrate at 10 uM preincubated with enzyme for 5 mins followed by substrate addition for 5 mins by Ellman's method relative to control
Format: cell-free
Conditions: time 10.0 min
Summary of the method: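 Human plasma BuChE at 0.384 U/mL final, with DTNB in 0.1 M phosphate buffer pH 8.0. Compound at 10 µM screened, preincubated 5 min at 36 °C.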

Structure (SMILES) | inhibition
COc1cccc(CNCCOc2cccc3c2ccn3S(=O)(=O)c2ccccc2)c1 | < 50%
O=S(=O)(c1ccccc1)n1ccc2c(OCCNCc3ccccn3)cccc21 | < 50%
O=[N+]([O-])c1ccc(CNCCOc2cccc3c2ccn3S(=O)(=O)c2ccccc2)cc1 | < 50%
COc1ccc(CNCCOc2cccc3c2ccn3S(=O)(=O)c2ccccc2)cc1 | < 50%
CC(C)(C)OC(=O)N1CCCC(CNCCOc2cccc3c2[nH]c(=O)n3Cc2ccccc2)C1 (stereo not given) | < 50%
CN(C)c1cccc(CNCCOc2cccc3c2ccn3S(=O)(=O)c2ccccc2)c1 | < 50%
COc1ccc(CNCCOc2cccc3c2ccn3S(=O)(=O)c2ccccc2)cc1OC | < 50%
CC(=O)Oc1ccc(CNCCOc2cccc3c2ccn3S(=O)(=O)c2cccc3ccccc23)cc1 | < 50%
O=S(=O)(c1ccccc1)n1ccc2c(OCCNCc3cccc(Cl)c3)cccc21 | > 50%
CC(C)(C)OC(=O)N1CCC(CNCCOc2cccc3c2ccn3S(=O)(=O)c2ccccc2)CC1 | < 50%
CCOc1ccc(CNCCOc2cccc3c2ccn3S(=O)(=O)c2ccccc2)cc1 | < 50%
CCOc1cccc(CNCCOc2cccc3c2ccn3S(=O)(=O)c2ccccc2)c1 | < 50%
c1ccc(CNCCOc2cccc3c2ccn3Cc2ccccc2)cc1 | < 50%
O=S(=O)(c1ccccc1)n1ccc2c(OCCNCc3ccc4c(c3)OCCO4)cccc21 | < 50%
O=c1[nH]c2c(OCCNCc3ccccc3)cccc2n1Cc1ccccc1 | < 50%
CN(CCOc1cccc2c1ccn2S(=O)(=O)c1ccccc1)Cc1ccccc1 | < 50%
Cc1cccc(CNCCOc2cccc3c2[nH]c(=O)n3Cc2ccccc2)c1 | < 50%
O=S(=O)(c1ccccc1)n1ccc2c(OCCNCc3ccc(F)cc3)cccc21 | < 50%
O=S(=O)(c1ccccc1)n1ccc2c(OCCNCc3ccncc3)cccc21 | < 50%
O=S(=O)(c1ccccc1)n1ccc2c(N3CCN(Cc4ccccc4)CC3)cccc21 | < 50%
CN(C)c1ccc(CNCCOc2cccc3c2ccn3S(=O)(=O)c2ccccc2)cc1 | < 50%
O=S(=O)(c1ccccc1)n1ccc2c(OCCNCc3ccc(Cl)cc3)cccc21 | < 50%
c1ccc(CNCCOc2cccc3c2CCN3Cc2ccccc2)cc1 | < 50%
O=S(=O)(c1ccccc1)n1ccc2c(OCCNCC3CCCNC3)cccc21 (stereo not given) | < 50%
Cc1cccc(CNCCOc2cccc3c2ccn3S(=O)(=O)c2cccc3ccccc23)c1 | < 50%
Cc1cccc(CNCCOc2cccc3c2CCN3S(=O)(=O)c2ccccc2)c1 | < 50%

Target: Acetylcholinesterase (Electrophorus electricus, UniProt O42275)
Sequence (O42275 whole entry): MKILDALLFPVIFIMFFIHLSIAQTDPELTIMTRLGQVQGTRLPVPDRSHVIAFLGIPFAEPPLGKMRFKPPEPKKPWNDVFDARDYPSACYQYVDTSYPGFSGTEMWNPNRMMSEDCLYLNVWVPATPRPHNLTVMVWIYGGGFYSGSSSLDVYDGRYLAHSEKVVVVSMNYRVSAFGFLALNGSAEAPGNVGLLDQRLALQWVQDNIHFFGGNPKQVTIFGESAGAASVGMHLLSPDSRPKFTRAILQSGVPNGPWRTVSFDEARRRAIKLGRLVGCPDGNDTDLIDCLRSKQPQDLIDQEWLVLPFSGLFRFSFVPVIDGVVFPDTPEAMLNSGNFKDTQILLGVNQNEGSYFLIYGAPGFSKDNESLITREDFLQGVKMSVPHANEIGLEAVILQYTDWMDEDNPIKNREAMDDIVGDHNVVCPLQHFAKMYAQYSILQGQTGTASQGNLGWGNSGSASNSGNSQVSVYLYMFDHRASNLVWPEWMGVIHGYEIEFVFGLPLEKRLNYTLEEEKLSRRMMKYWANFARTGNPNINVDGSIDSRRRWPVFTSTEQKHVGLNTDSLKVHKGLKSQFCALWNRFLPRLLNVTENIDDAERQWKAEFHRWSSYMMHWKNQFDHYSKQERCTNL
Test: Inhibition of electric eel AchE using ATC as substrate preincubated with enzyme for 5 mins followed by substrate addition for 5 mins by Ellman's method
Conditions: not given
Summary of the method: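 Electric eel AChE at 0.384 U/mL final, with DTNB in 0.1 M phosphate pH 8.0. […] ATC solution (0.00375 M) added; A412 after 5 min. Run in triplicate; IC50 by nonlinear regression of residual activity versus concentration.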

Structure (SMILES) | IC50
O=c1[nH]c2c(OCCNCc3ccccc3)cccc2n1Cc1ccccc1 | 1080 nM
Cc1cccc(CNCCOc2cccc3c2[nH]c(=O)n3Cc2ccccc2)c1 | 1800 nM
